The values below come from PMC3182555 (Nature chemical biology, 2011).

One may read the IC50 as the point on the concentration scale where inhibition reaches its midpoint.

In assay [1] the target is T1, β2-microglobulin (β2m) (Homo sapiens, UniProt P61769). Nature of the assay: ESI-IMS-MS of non-covalent complexes. Type of assay: biochemical. Put shortly: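 45 μM β2m at pH 2.5 with test compound (0–1125 μM), shaken at 600 rpm, 25 °C, 48 h, three or more replicates pooled. Spun at 16,300x g for 30 min. Supernatant run on SDS-PAGE, and bands quantified as percent soluble protein versus compound:β2m molar ratio. Binding: 38 μM β2m, 10 mM ammonium formate pH 2.5, 40 or 400 μM compound, 10% acetonitrile, ESI-IMS-MS at 70 V cone.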

Assay [2] concerns the target T1, β2-microglobulin (β2m). Nature of the assay: ESI-IMS-MS of non-covalent complexes. Type of assay: binding.

T1 sequence (P61769 21-119): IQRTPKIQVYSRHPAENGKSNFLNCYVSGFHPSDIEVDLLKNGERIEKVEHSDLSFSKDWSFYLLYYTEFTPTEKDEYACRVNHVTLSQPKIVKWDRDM

`CO[C@H]1/C=C/O[C@@]2(C)Oc3c(C)c(O)c4c(O)c(cc(O)c4c3C2=O)NC(=O)/C(C)=C\C=C\[C@H](C)[C@H](O)[C@@H](C)[C@@H](O)[C@@H](C)[C@H](OC(C)=O)[C@@H]1C` [rifamycin SV] returned a concentration for half-maximal inhibition (IC50) on β2-microglobulin (β2m) [1] of about 300 µM.

Regarding `CO[C@H]1/C=C/O[C@@]2(C)Oc3c(C)c(O)c4c(O)c(c5c(nc6cc(C)ccn65)c4c3C2=O)NC(=O)/C(C)=C\C=C\[C@H](C)[C@H](O)[C@@H](C)[C@@H](O)[C@@H](C)[C@H](OC(C)=O)[C@@H]1C` [rifaximin], the “ESI-IMS-MS of non-covalent complexes” value on β2-microglobulin (β2m) [2] is listed as “Instead, only the most compact conformer shows binding to this ligand (Figure 4c)”.
